In paper PMC9989852 (Food and chemical toxicology : an international journal …, 2022):
Where “and” joins values, the source holds several entries; their conditions need not be identical. Equal values may be shown once.

Legend:
[1] = system: auricular draining lymph nodes (dLNs); assay: Draining lymph node phenotyping by flow cytometry after 28-day dermal exposure; format: in vivo, B6C3F1 mice; settings: 28 days
Method in brief: (§1)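 Female B6C3F1 mice (5/group) received 25 μl/ear daily to the dorsal ears in acetone. About 24 h after the last dose, tissues went into RPMI: both auricular dLNs, half spleen and one ear pinna. Single-cell suspensions were acquired on an LSR II, with populations gated per supplemental strategy and FMO gating controls. Results are mean ± SE, n=5, by one-way ANOVA.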

[2] = system: spleen; assay: Spleen phenotyping by flow cytometry after 28-day dermal exposure; format: in vivo, B6C3F1 mice; settings: 28 days
Method in brief: as §1

[3] = system: liver; assay: Liver histopathology after 28-day dermal exposure; format: in vivo, B6C3F1 mice; settings: 28 days, mice affected of 5
Method in brief: (§2)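 Female B6C3F1 mice (5/group) received 25 μl/ear on the dorsal ear surfaces daily, with acetone as vehicle. Tissues were formalin-fixed about 24 h after the last dose: liver remainder, half spleen, right kidney and half ear pinna. Sections were paraffin-embedded, cut at 5 μm and stained with H&E. A veterinary pathologist read them per STP guideline and graded 1 (minimal) to 5 (severe) by extent.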

[4] = system: kidney, spleen; assay: Kidney and spleen histopathology after 28-day dermal exposure; format: in vivo, B6C3F1 mice; settings: 1.25–5%, 28 days, data not shown
Method in brief: as §2

[5] = PFAS concentration in serum; format: in vivo, B6C3F1 mice; settings: dermal, 28 days
Method in brief: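 Serum came by cardiac puncture about 24 h after the final daily ear dose (25 μl/ear, acetone vehicle; female B6C3F1 mice). Samples underwent solid-phase extraction and LC/MS/MS. Short-chain analytes were quantified as linear isomer only; the legacy comparator was quantified as linear plus branched. Data are mean ± SE of 4–5 mice, one-way ANOVA with Dunnett's vs vehicle.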

[6] = system: B6C3F1 mice; assay: Organ weights and body weight after 28-day dermal exposure; format: in vivo; settings: 28 days
[7] = system: B6C3F1 mice; assay: Serum chemistries after 28-day dermal exposure; format: in vivo; settings: 5%, 28 days
Method in brief: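 Female B6C3F1 mice received daily dorsal ear application (25 μl/ear, acetone vehicle). About 24 h after the last dose, blood was taken by cardiac puncture. Serum was separated by centrifugation and stored at −20 °C. ALKP, BUN, glucose and cholesterol were read on a Catalyst DX analyzer. Data are mean ± SE of 4–5 mice, ANOVA with Dunnett's; ALKP was also tested by linear regression (p < 0.05).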

[8] = system: liver (caudate); assay: Liver gene expression; format: in vivo, B6C3F1 mice; settings: dermal, 28 days
Method in brief: (§3)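 Dosing was daily topical to both dorsal ears (25 μl/ear, acetone vehicle) in female B6C3F1 mice. Liver caudate lobe or half ear pinna was stored in RNAlater and homogenized in RLT buffer. RNA was isolated on RNeasy columns with DNase, and 1–2 μg was reverse-transcribed. TaqMan real-time PCR was read as 2−ΔΔCT vs vehicle, normalized to β-actin. Statistics: ANOVA/Dunnett's, or Kruskal-Wallis/Dunn's for unequal variance.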

[9] = system: ear pinna; assay: Skin; format: in vivo, B6C3F1 mice; settings: dermal, 28 days
Method in brief: as §3

Compound: O=C(O)C(F)(F)C(F)(F)C(F)(F)C(F)(F)C(F)(F)F [PFHxA, perfluorohexanoic acid]
- dLN B-cells cell number ([1]; 1.25%): 28.40 ± 6.63 × 10^5
- dLN B-cells frequency ([1]; 1.25%): 18.06 ± 2.12%
- dLN CD4^+ cell number ([1]; 1.25%): 5.93 ± 0.59 × 10^6
- dLN CD4^+ frequency ([1]; 1.25%): 40.24 ± 1.70%
- dLN CD8^+ cell number ([1]; 1.25%): 42.50 ± 4.15 × 10^5
- dLN CD8^+ frequency ([1]; 1.25%): 28.94 ± 1.29%
- dLN CD11b+ cell number ([1]; 1.25%): 16.20 ±3.71 × 10^4
- dLN CD11b+ frequency ([1]; 1.25%): 1.04 ± 0.12%
- dLN CD86 B-cells ([1]; 1.25%): 98.74 ±6.64 MFI
- dLN CD86 DCs ([1]; 1.25%): 11.60 ± 1.51 MFI x 10^2
- dLN Dendritic Cells cell number ([1]; 1.25%): 29.00 ±2.99 × 10^4
- dLN Dendritic Cells frequency ([1]; 1.25%): 2.01 ± 0.22 %
- dLN Eosinophils cell number ([1]; 1.25%): 96.70 ± 17.60 × 10^2
- dLN MHCII B-cells ([1]; 1.25%): 7.07 ± 0.37 MFI × 10^2
- dLN MHCII DCs ([1]; 1.25%): 57.30 ±2.79 MFI × IQ^2
- dLN NK cell number ([1]; 1.25%): 11.60 ±0.64 × 10^4
- dLN NK frequency ([1]; 1.25%): 0.82 ± 0.08%
- dLN Neutrophils cell number ([1]; 1.25%): 18.80 ±5.25 × 10^2
- dLN Total Cellularity ([1]; 1.25%): 15.00 ± 1.92 × 10^6
- dLN B-cells cell number ([1]; 2.5%): 32.50 ± 3.50 × 10^5
- dLN B-cells frequency ([1]; 2.5%): 15.94 ± 0.38%
- dLN CD4^+ cell number ([1]; 2.5%): 8.16 ± 0.58 × 10^6
- dLN CD4^+ frequency ([1]; 2.5%): 40.56 ± 1.03%
- dLN CD8^+ cell number ([1]; 2.5%): 56.80 ± 5.72 × 10^5
- dLN CD8^+ frequency ([1]; 2.5%): 27.94 ± 0.36%
- dLN CD11b+ cell number ([1]; 2.5%): 25.30 ± 2.29 × 10^4
- dLN CD11b+ frequency ([1]; 2.5%): 1.25 ± 0.04 %
- dLN CD86 B-cells ([1]; 2.5%): 93.54 ± 1.71 MFI
- dLN CD86 DCs ([1]; 2.5%): 13.20 ± 1.29 MFI x 10^2
- dLN Dendritic Cells cell number ([1]; 2.5%): 47.00 ± 5.39 × 10^4
- dLN Dendritic Cells frequency ([1]; 2.5%): 2.32 ± 0.14 %
- dLN Eosinophils cell number ([1]; 2.5%): 140.00 ± 17.30 × 10^2
- dLN MHCII B-cells ([1]; 2.5%): 7.16 ± 0.11 MFI × 10^2
- dLN MHCII DCs ([1]; 2.5%): 63.50 ± 5.71 MFI × IQ^2
- dLN NK cell number ([1]; 2.5%): 19.50 ± 2.26 × 10^4
- dLN NK frequency ([1]; 2.5%): 0.95 ± 0.03 %
- dLN Neutrophils cell number ([1]; 2.5%): 21.50 ± 1.28 × 10^2
- dLN Total Cellularity ([1]; 2.5%): 20.30 ± 1.81 × 10^6
- dLN B-cells cell number ([1]; 5%): 37.30 ± 1.54 × 10^5
- dLN B-cells frequency ([1]; 5%): 17.38 ± 0.94%
- dLN CD4^+ frequency ([1]; 5%): 41.58 ± 0.62%
- dLN CD8^+ cell number ([1]; 5%): 58.40 ± 4.46 × 10^5
- dLN CD8^+ frequency ([1]; 5%): 26.82 ± 0.64%
- dLN CD11b+ cell number ([1]; 5%): 26.00 ± 3.54 × 10^4
- dLN CD11b+ frequency ([1]; 5%): 1.18 ± 0.11%
- dLN CD86 B-cells ([1]; 5%): 101.54 ± 3.64 MFI
- dLN CD86 DCs ([1]; 5%): 9.15 ± 0.71 MFI x 10^2
- dLN Dendritic Cells cell number ([1]; 5%): 35.40 ± 5.48 × 10^4
- dLN Dendritic Cells frequency ([1]; 5%): 1.60 ± 0.19%
- dLN Eosinophils cell number ([1]; 5%): 142.00 ± 22.90 × 10^2
- dLN MHCII B-cells ([1]; 5%): 8.02 ± 0.64 MFI × 10^2
- dLN NK cell number ([1]; 5%): 17.70 ± 2.11 × 10^4
- dLN NK frequency ([1]; 5%): 0.80 ± 0.06%
- dLN Neutrophils cell number ([1]; 5%): 16.70 ± 2.99 × 10^2
- dLN Total Cellularity ([1]; 5%): 21.70 ± 1.26 × 10^6
- spleen MFI of CD86 on B-cells ([2]; 2.5%): increase
- spleen NK cell frequency ([2]; 2.5%): increase
- spleen frequency of CD11b + Ly6C + cells ([2]; 2.5%): significant decrease
- spleen MFI of CD86 on B-cells ([2]; 5%): increase
- spleen frequency of CD11b + Ly6C + cells ([2]; 5%): significant decrease
- Liver: Hypertrophy, centrilobular, hepatocyte, Mild (incidence) ([3]; 1.25%): 0
- Liver: Hypertrophy, centrilobular, hepatocyte, Minimal (incidence) ([3]; 1.25%): 2/5 and 2
- Liver: Hypertrophy, centrilobular, hepatocyte, Mild (incidence) ([3]; 2.5%): 0
- Liver: Hypertrophy, centrilobular, hepatocyte, Minimal (incidence) ([3]; 2.5%): 5/5 and 5
- Liver: Hypertrophy, centrilobular, hepatocyte, Mild (incidence) ([3]; 5%): 0
- Liver: Hypertrophy, centrilobular, hepatocyte, Minimal (incidence) ([3]; 5%): 5/5 and 5
- microscopic observations in the kidney or the spleen [4]: No PFPeA, PFHxA, or PFHpA-related microscopic observations
- PFAS serum concentration vs vehicle ([5]; 2.5%): significant increase
- PFAS serum concentration vs vehicle ([5]; 5%): significant increase
- body weight or overt signs of toxicity ([6]; 1.25–5%): no changes
- Liver weight (% body weight), increase vs vehicle-treated mice ([6]; 5%): 9%
- serum glucose, increase compared to vehicle control [7]: 27%
- liver Pparδ expression ([8]; 1.25%): decreasing
- liver Acox1 gene expression ([8]; 2.5%): increase
- liver Fabp1 gene expression ([8]; 2.5%): increased
- liver Pparδ expression ([8]; 2.5%): decreasing
- liver Cd36 gene expression, increase ([8]; 5%): 4.6 fold
- liver Ehhadh gene expression, increase ([8]; 5%): 4.8 fold
- liver Pparδ expression ([8]; 5%): decreasing
- skin Pparδ gene expression ([9]; 1.25–5%): no changes
- skin Flg gene expression ([9]; 2.5%): increased
- skin Pparγ gene expression ([9]; 2.5%): decreased
- skin Flg gene expression ([9]; 5%): increased
- skin Lor gene expression ([9]; 5%): increased
- skin PPARα gene expression ([9]; 5%): decreased
- skin Pparγ gene expression ([9]; 5%): decreased
- skin S100a8 gene expression, increase ([9]; 5%): 16.8 fold
